According to ChEMBL document CHEMBL1149466, “Synthesis and pharmacochemical study of novel polyfunctional molecules combining anti-inflammatory, antioxidant, and hypocholesterolemic properties” (Bioorg Med Chem Lett, 2006):
The source made the active and inactive calls. No cut-off for these calls is given here.

Assays:
[1] = tested on: Radical scavenging activity; assay: DPPH radical scavenging activity at 0.1 mM; assay type: functional
Outline: (§1)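 Radical scavenging measured as % interaction with stable free radical DPPH (0.2 mM) after 30 min incubation, compounds at 0.2, 0.1 and 0.05 mM.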

[2] = tested on: Radical scavenging activity; assay: DPPH radical scavenging activity at 0.05 mM; assay type: functional; outline: as §1
Rattus norvegicus [3] = assay: Increase in paw weight in Fischer rats at 300 umol/kg, ip; assay type: functional
Outline: (§2)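 Carrageenan paw edema in rats; compounds given ip at 300 µmol/kg. Read-out % paw weight increase versus controls, converted to % edema inhibition; mean of 4-9 rats from two independent experiments, Student's t test.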

Rattus norvegicus [4] = assay: Anti-inflammatory activity against paw edema induced by carrageenan in fischer rat at 300 umol/kg, ip; assay type: functional; outline: as §2
[5] = tested on: Radical scavenging activity; assay: DPPH radical scavenging activity at 0.2 mM; assay type: functional; outline: as §1
[6] = tested on: Radical scavenging activity; assay: Inhibition of lipid peroxidation of rat hepatic microsomal membrane lipids at 1 mM; settings: Liver
Rattus norvegicus [7] = assay: Gastrointestinal toxicity in rat at 84 umol/kg, sc; assay type: organism-based; settings: in vivo
Outline: (§3)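 Female rats dosed sc once daily for four days. Mortality, perforating GI ulcer incidence, melena defecation and body weight loss recorded 24 h after last dose.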

Rattus norvegicus [8] = assay: Inhibition of arthritis in rat at 300-600 umol/kg, id; assay type: functional
Outline: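 Arthritis induced in rats by id injection of complete Freund's adjuvant; compounds dosed 300-600 µmol/kg for 14 days, arthritic score assessed day 15 post adjuvant, % inhibition versus controls; mean of 4-6 rats, Student's t test.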

[9] = tested on: Radical scavenging activity; assay: Inhibition of lipid peroxidation of rat hepatic microsomal membrane lipids; assay type: functional, Liver
Rattus norvegicus [10] = assay: Decrease in total cholesterol level in rat at 56 umol/kg, ip; parameters: scale not given: the % may be the effect or the level left; settings: route intraperitoneal
Rattus norvegicus [11] = assay: Decrease in LDL cholesterol level in rat at 56 umol/kg, ip; parameters: scale not given: the % may be the effect or the level left; settings: route intraperitoneal
[12] = biological target: T1, Seed linoleate 13S-lipoxygenase-1 (Glycine max, UniProt P08170); assay: Inhibition of soybean lipoxygenase; assay type: functional
T1 sequence (P08170 whole entry): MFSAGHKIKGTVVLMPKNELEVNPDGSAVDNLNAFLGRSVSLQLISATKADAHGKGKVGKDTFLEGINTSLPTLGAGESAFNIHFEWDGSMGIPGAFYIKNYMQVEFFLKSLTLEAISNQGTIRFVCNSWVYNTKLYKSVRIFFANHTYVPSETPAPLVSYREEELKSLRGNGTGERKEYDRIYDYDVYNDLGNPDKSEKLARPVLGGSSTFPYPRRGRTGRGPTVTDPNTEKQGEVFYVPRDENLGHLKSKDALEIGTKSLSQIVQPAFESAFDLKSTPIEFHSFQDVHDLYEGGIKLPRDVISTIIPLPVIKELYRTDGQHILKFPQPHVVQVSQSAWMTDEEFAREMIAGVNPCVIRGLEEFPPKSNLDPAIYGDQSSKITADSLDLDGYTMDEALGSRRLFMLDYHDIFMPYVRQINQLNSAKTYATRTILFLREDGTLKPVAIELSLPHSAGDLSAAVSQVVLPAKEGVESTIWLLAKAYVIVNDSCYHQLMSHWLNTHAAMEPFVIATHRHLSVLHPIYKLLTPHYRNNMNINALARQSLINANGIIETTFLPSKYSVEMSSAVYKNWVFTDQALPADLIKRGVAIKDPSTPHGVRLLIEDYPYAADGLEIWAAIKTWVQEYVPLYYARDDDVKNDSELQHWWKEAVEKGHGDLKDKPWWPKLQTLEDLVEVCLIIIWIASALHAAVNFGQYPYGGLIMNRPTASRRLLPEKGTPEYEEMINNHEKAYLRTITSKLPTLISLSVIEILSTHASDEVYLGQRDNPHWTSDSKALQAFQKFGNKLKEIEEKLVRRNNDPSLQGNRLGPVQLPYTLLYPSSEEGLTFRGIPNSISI
Outline: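 Soybean lipoxygenase, 220 U/ml, with sodium linoleate (100 μM) substrate, pH 9, 28 °C, 5 min; IC50 determined.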

Rattus norvegicus [13] = assay: Decrease in triglyceride level in rat at 56 umol/kg, ip; parameters: scale not given: the % may be the effect or the level left; settings: route intraperitoneal
Rattus norvegicus [14] = assay: Gastrointestinal toxicity in rat at 1350 umol/kg, sc; assay type: organism-based; settings: in vivo; outline: as §3
Rattus norvegicus [15] = assay: Decrease in triglyceride level in rat at 200 umol/kg, ip; parameters: scale not given: the % may be the effect or the level left; settings: route intraperitoneal
Rattus norvegicus [16] = assay: Decrease in total cholesterol level in rat at 200 umol/kg, ip; parameters: scale not given: the % may be the effect or the level left; settings: route intraperitoneal
Rattus norvegicus [17] = assay: Decrease in LDL cholesterol level in rat at 200 umol/kg, ip; parameters: scale not given: the % may be the effect or the level left; settings: route intraperitoneal

IC50 [9]	IC50 [12]	Structure (SMILES)	Activity [1]	Activity [2]	Activity (Rattus norvegicus [3])	inhibition in vivo at 300 µmol/kg (Rattus norvegicus [4])	Activity [5]	inhibition [6]	Activity (Rattus norvegicus [7])	Inhibition (Rattus norvegicus [8])	Activity (Rattus norvegicus [10])	Activity (Rattus norvegicus [11])	Activity (Rattus norvegicus [13])	Activity (Rattus norvegicus [14])	Activity (Rattus norvegicus [15])	Activity (Rattus norvegicus [16])	Activity (Rattus norvegicus [17])
		COc1ccc2cc(C(C)C(=O)N3CC(O)CC3C(=O)NCCS)ccc2c1 (stereo unspecified)	36.5%	21.3%	44.4%	24.1%	56.2%										
		CCOC(=O)[C@@H](N)CS						49%									
		COc1ccc2c(c1)c(CC(=O)O)c(C)n2C(=O)c1ccc(Cl)cc1 [INDOMETHACIN]			27%	53.9%			Toxic								
		COc1ccc2c(c1)c(CC(=O)N1CCCC1C(=O)NCCS)c(C)n2C(=O)c1ccc(Cl)cc1 (stereo unspecified)	inactive	inactive	48.5%	17%	inactive		Non-toxic	50.8%							
320 µM	48 µM	CCOC(=O)C(CS)NC(=O)C1CCCN1C(=O)C(C)c1ccc2cc(OC)ccc2c1 (stereo unspecified)	61.9%	32.1%	44.6%	23.7%	86.3%			100%	58%	55%	68.7%	Non-toxic			
		COc1ccc2cc([C@H](C)C(=O)O)ccc2c1 [NAPROXEN]			28.7%	51%								Toxic			
		NCCS						37%									
122 µM		CCOC(=O)C(CS)NC(=O)C1CCCCN1C(=O)C(C)c1ccc2cc(OC)ccc2c1 (stereo unspecified)	46%	23.5%	34.9%	50.7%	76.7%				40%	52%	21.3%				
	35 µM	COc1ccc2cc(C(C)C(=O)N3CCCC3C(=O)NCCS)ccc2c1 (stereo unspecified)	56.3%	28.8%	42.9%	26.7%	78.9%			51.6%				Non-toxic			
390 µM	200 µM	CCOC(=O)C(CS)NC(=O)C1CCCN1C(=O)Cc1c(C)n(C(=O)c2ccc(Cl)cc2)c2ccc(OC)cc12 (stereo unspecified)	44.2%	31.1%	50.1%	14.3%	69.7%		Non-toxic	77.4%					55.7%	78%	48.4%
